Source: PubChem BioAssay
Rows were chosen to be rich in hits. Some 5% of all compounds tested hit in one or more screens of this group.
Beta cell apopt – beta cell apoptosis inhibition. INS-1E cytokine-induced death, ATP luminescence, 48 h; percent of positive-control rescue, neutral wells zero. AID 435005. protection from apoptosis, % (no concentration beside the values). 0.8% of 300,000 active;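 active means Every replicate reaches about 75%, or at least half do and their mean reaches it too, limit read from the data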;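 further: higher means more ATP so stronger rescue from cytokine killing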
UPR CHOP act – apoptotic UPR (CHOP) activation | AID 449763 | CHO-CHOP luciferase reporter, luminescence; percent of tunicamycin response over DMSO baseline | activation, % at 10 µM | 0.34% of 330,000 active;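 active means at 10 µM dose, activation of 40% or more, normalized to positive control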
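System: CHO-CHOP luciferase reporter cell line | Buffer or medium: F12 medium containing 10% fetal bovine serum | Doses: One dose, 10 µM in 0.5% DMSO | Times: 6 h compound exposure at 37 °C after overnight seeding | Signal: Luciferase luminescence | Read-out: % activation vs tunicamycin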
T cruzi repl – T. cruzi replication inhibition; T. cruzi beta-gal in NIH3T3, luminescence, 90 h; inhibition, % (concentration not given with the values); 1.4% of 300,000 active; AID 1885;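 active means mean inhibition across valid replicates above about 55%, limit read from the data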;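 further: signal also drops with host cell toxicity which is not excluded here; higher percent means less beta-gal luminescence so fewer parasites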
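Read-out: Parasite load inhibition, % | Test system: Mouse NIH/3T3 fibroblasts infected with β-gal-expressing T. cruzi Tulahuen C4 | Amount: 5,000 cells/well | Medium: DMEM, 2% fetal bovine serum | Signal: GalScreen β-gal luminescence, detergent lysis, 60 min | Timing: 3 h attach, ≥90 h co-culture | Also added: Tulahuen C4 trypomastigotes, 5000/well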
CSC inhib – cancer stem cell inhibition; cancer stem cell-like cells viability, luminescence; AID 2717; 1.1% of 300,000 active; inhibition, % at 7.5 µM; in the data active means inhibition above about 75%; tested in HMLE shEcad cells
Mdm2 MdmX PPI – human Mdm2/MdmX binding inhibition; 3% of 330,000 active; AID 485346; inhibition, % at 8 µM; SaOS-2 split-luciferase Mdm2/MdmX complementation, luminescence;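 active means inhibition of at least 50% at 8 µM in the primary screen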
Target sequence (O15151 whole entry, looked up): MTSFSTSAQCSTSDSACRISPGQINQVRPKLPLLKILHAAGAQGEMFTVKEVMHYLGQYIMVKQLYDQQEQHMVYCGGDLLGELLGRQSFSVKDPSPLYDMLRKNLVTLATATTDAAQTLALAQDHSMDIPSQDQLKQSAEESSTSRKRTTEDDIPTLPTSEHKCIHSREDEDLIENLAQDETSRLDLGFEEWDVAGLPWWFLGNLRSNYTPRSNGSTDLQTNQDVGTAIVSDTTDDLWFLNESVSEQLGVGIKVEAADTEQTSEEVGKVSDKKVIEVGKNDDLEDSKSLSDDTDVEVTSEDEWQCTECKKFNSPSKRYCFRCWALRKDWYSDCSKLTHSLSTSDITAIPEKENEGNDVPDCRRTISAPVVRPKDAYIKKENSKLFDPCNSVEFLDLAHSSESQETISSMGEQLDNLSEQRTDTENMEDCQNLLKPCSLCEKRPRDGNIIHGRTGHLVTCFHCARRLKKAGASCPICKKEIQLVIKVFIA
Target sequence (Q00987 whole entry, looked up): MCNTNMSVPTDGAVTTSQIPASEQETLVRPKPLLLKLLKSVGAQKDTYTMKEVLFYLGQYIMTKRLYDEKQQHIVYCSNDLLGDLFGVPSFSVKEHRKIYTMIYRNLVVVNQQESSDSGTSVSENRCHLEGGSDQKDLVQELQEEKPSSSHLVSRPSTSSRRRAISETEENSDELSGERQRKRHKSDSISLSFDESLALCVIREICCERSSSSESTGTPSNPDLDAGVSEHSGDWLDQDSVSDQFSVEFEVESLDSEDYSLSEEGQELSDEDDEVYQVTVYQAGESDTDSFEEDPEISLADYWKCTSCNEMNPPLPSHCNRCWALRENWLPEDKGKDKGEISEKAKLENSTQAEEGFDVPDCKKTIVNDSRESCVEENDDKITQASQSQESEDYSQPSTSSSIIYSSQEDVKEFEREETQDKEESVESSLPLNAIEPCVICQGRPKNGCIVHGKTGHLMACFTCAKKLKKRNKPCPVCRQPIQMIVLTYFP
UPR XBP1 act – activators of adaptive arm of unfolded protein response (XBP1); CHO-XBP1 luciferase reporter, IRE1-XBP1 UPR activation, luminescence; percent of tunicamycin response, DMSO as zero; activation, % at 20 µM; 0.33% of 330,000 active; AID 463104;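 active means versus positive control, 20 µM dose yields 30% or more activation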
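Material – CHO cell line with stable XBP1 luciferase reporter · Buffer or medium – F12 plus 10% FBS · Compound – single point, 20 µM final compound, 1% DMSO · Schedule – 16-18 h cell attachment at 37 °C, then 6 h compound exposure · Signal – Steady-Glo luminescence read · Benchmarks – high control tunicamycin 10 µg/mL final, low control DMSO vehicle only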
Of the large screens only hits and unclear results are named; the others gave an inactive call.

CN1/C(=C\P(=O)(N(C)C)N(C)C)C(C)(C)c2ccccc21	Beta cell apopt 87, T cruzi repl 62
CC(C)c1ccc(N=Cc2c(O)c3ccccc3oc2=O)cc1	none
CCN(CC)S(=O)(=O)c1cccc(C(=O)N/N=C/c2ccc([N+](=O)[O-])o2)c1	T cruzi repl 56.4
Cc1cc(C(=O)NC2CCCc3c2cnn3-c2cccc(C)c2C)n(C)n1 (centres undefined)	Beta cell apopt 112.0
Cc1ccc(S(=O)(=O)N2CCN(c3ncnc4sccc34)CC2)cc1	Beta cell apopt 89.1
Cc1cccc(NCc2ccccc2O)c1C	none
O=C(c1ccco1)N1CCN(C(=O)c2cc(-c3ccncc3)nc3ccc(Br)cc23)CC1	T cruzi repl 56.4
COc1cccc(CNC(=O)CN2CCC(c3nc4ccc(C)cc4[nH]3)CC2)c1	T cruzi repl 55.5 (no result: Beta cell apopt)
O=C(Nc1cccc(F)c1)NC1CCN(Cc2ccccc2)CC1	T cruzi repl 60
O=C(Nc1ncc(Cc2ccccc2Cl)s1)c1ccc(-c2cccc([N+](=O)[O-])c2)o1	T cruzi repl 60
O=C1/C(=N\S(=O)(=O)c2cccs2)C([n+]2ccccc2)=C([O-])c2ccccc21	Beta cell apopt 97
O=C(N/N=C/c1ccc(Br)s1)c1ccc([N+](=O)[O-])cc1	T cruzi repl 76
CCN(CC)S(=O)(=O)c1cccc(-c2nnc(SCCCC(=O)c3ccc(F)cc3)o2)c1	T cruzi repl 60
O=[N+]([O-])c1ccc(C=Nc2cccc3ccccc23)s1	T cruzi repl 60.5
COc1cc(F)c(C2=CC(=O)C[C@H](c3ccc(Cl)cc3)C2)cc1F	CSC inhib 78.5 (no result: T cruzi repl)
C[C@@H]1CN([C@@H](C)CO)C(=O)Cc2cc(NC(=O)Nc3cccc4ccccc34)ccc2O[C@@H]1CN(C)S(C)(=O)=O	none (no result: T cruzi repl)
O=C(COC(=O)c1c(F)cccc1Cl)NCC1CCCCC1	none (no result: T cruzi repl)
O=C(NCCCN1CCOCC1)c1ccc(CSc2ccc(Cl)cc2)cc1	CSC inhib 76.3
CCOC(=O)c1ccc(Nc2nc(C)cc(C)n2)cc1	none (no result: UPR CHOP act, Mdm2 MdmX PPI, UPR XBP1 act)
COc1cccc(/C=N/NC(=O)CNC(=O)COc2ccccc2)c1O	none
O=C(Nc1ccc(Cl)c(Cl)c1)Nc1ccccc1NS(=O)(=O)c1cccs1	CSC inhib 99
CCOc1ccc(S(=O)(=O)NN=C2CCN(C(C)=O)CC2)cc1	none
O=C(Nc1cccc([N+](=O)[O-])c1)C12CC3CC(C1)CC(n1cnc([N+](=O)[O-])n1)(C3)C2	T cruzi repl 64.3
CC(=O)OCCN1CCN(C(=O)CN2C(=O)NC(c3ccccc3)(c3ccccc3)C2=O)CC1	none
CC(C)COc1ccc(C(=O)NNC(=O)c2ccc(=O)[nH]c2)cc1	none (no result: T cruzi repl, CSC inhib)
CCCn1c(=O)c(C(=O)NNS(=O)(=O)c2ccc(Cl)cc2)c(O)c2ccccc21	CSC inhib 86
O=[N+]([O-])c1nn(-c2ccccc2)n(O)c1=NC1CCN(Cc2ccccc2)CC1	T cruzi repl 76.7
CC(=O)NC1CCCc2c1cnn2-c1ccc(C(C)(C)C)cc1 (centres undefined)	none
COc1ccccc1/C=C/C(=O)OCCCN(C)C	T cruzi repl 65.6
COc1ccc(NC(=O)c2c(OC)cccc2OC)c(OC)c1	T cruzi repl 59
Cc1ccc(C2(C)NC(=O)N(CC(=O)N(Cc3ccccc3)C(C)(C)C)C2=O)cc1 (centres undefined)	none
O=S(=O)(c1ccc(F)c(F)c1F)N1CCN(c2ncnc3sccc23)CC1	Beta cell apopt 86.7 (no result: T cruzi repl)
COc1ccc([N+](=O)[O-])cc1NC(=O)COC(=O)C1CC1	T cruzi repl 56 (no result: CSC inhib)
CCOc1ccc(NC(=O)CCCN2C(=O)C(c3ccccc3)Oc3cccnc32)cc1 (centres undefined)	none
CCOC(=O)c1[nH]c(=O)[nH]c1COC(=O)c1cc2ccccc2o1	none
CCC[N+]1(CC#CCC(c2ccccc2)c2ccccc2)CCCCC1	Beta cell apopt 104.9, T cruzi repl 63.6
CC(=O)OC1COC(OC2C(O)C(C)OC(OC3C(OC4CCC5(C)C(CCC6(C)C5CC=C5C7CC(C)(C)CCC7(C(=O)O)CCC56C)C4(C)CO)OCC(O)C3O)C2O)C(O)C1OC(C)=O (centres undefined)	Beta cell apopt 107 (no result: T cruzi repl)
COc1ccc2[nH]c3c(=O)n(CCCCC(=O)NCCC(C)C)c(=S)[nH]c3c2c1	none (no result: CSC inhib)
COc1ccccc1NC(=O)CN(c1ccc(C23CC4CC(CC(C4)C2)C3)cc1)S(C)(=O)=O	Beta cell apopt 100.5
Oc1ccc(N=Nc2nc(-c3ccccc3)c(-c3ccccc3)[nH]2)cc1	CSC inhib 189.0
COCCn1c(Cc2ccccc2)nnc1SCC(=O)NC1CCCCC1	none
CN(Cc1nc(-c2cnccn2)no1)CC1CCN(Cc2ccccc2)CC1	none
CCOc1ccccc1N1CC(C(=O)Nc2ccc3c(c2)OCCO3)CC1=O (centres undefined)	none
CSc1nc(N)nc2c1ncn2CC(=O)N1CCN(Cc2c(C)cc(C)cc2C)CC1	Beta cell apopt 100 (no result: T cruzi repl, CSC inhib)
Cc1ccccc1C1c2[nH]c3ccccc3c2C[C@H]2C(=O)N(C3CCN(Cc4ccccc4)CC3)CC(=O)N12 (some centres undefined)	T cruzi repl 60.6
Cc1ccc2c(c1)c1n[nH]c(=S)nc1n2CCc1ccccc1	T cruzi repl 69
O=[N+]([O-])c1cccnc1N1CCC(c2cc(-c3ccc(Cl)cc3Cl)n[nH]2)CC1	CSC inhib 106.0
Cc1cc(NCCN2CCOCC2)c2ccc3ccccc3c2n1	T cruzi repl 65
Cc1cc(C)c[n+](C(C)C(=O)c2ccc(Cl)cc2)c1 (centres undefined)	none
CCOc1ccc(-c2nnn(CC(=O)NCc3ccccc3)n2)cc1	none
CCOC(=O)COC(=O)c1ccc(Oc2cc(C)nc(SC)n2)cc1	none (no result: CSC inhib)
COc1ccc(CC2(C)OC(c3ccc([N+](=O)[O-])cc3)=NN2C(C)=O)cc1 (centres undefined)	none
CC(=O)Nc1ccc(C)cc1	none (no result: T cruzi repl)
COc1ccc(-n2nc(C)c3c(=O)c4c([nH]c32)CCCC4)cc1	T cruzi repl 62.0
CCOC(=O)C1CCC(CN(Cc2ccccc2)S(=O)(=O)c2ccc([N+](=O)[O-])cc2)CC1 (centres undefined)	none
Cc1csc2ncnc(NC3CCN(Cc4ccccc4)CC3)c12	Beta cell apopt 107
CCOc1ccc(C(CC(=O)O)NC(=O)C(CC)c2ccccc2)cc1 (centres undefined)	none
COc1cccc2cc(C(=O)n3ccc(C)n3)c(=O)oc12	none
COc1cccc(-c2nc(CS(=O)(=O)CC(=O)Nc3ccccc3Cl)c(C)o2)c1	none
Cc1ccnc(OC(C(=O)O)C(OCc2ccccc2)(c2ccccc2)c2ccc(C(F)(F)F)cc2)n1 (centres undefined)	none
